The EternaBench riboswitch data

System: MS2 coat protein
Assay: apparent Kd, MS2 coat protein; higher = weaker binding; RNA-MaP array; tryptophan 2.4 mM where present
Procedure, shortened: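 Designs on Illumina sequencing-chip clusters, transcribed by stalled E. coli RNA polymerase, were exposed to SNAP-549-labelled MS2 coat protein in doubling steps from 0.7 or 1.5 nM up to 3 µM, without and then with constant ligand. The buffer held 100 mM Tris-HCl pH 7.5, 80 mM KCl, 4 mM MgCl2, BSA, DTT, yeast tRNA and Tween-20. Apparent Kd values are medians of filtered per-cluster binding-curve fits to green signal normalised to red-channel RNA signal and control-cluster median Fmax.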

[1] = designed as: ON switch for tryptophan, no ligand
[2] = ligand present: tryptophan, designed as: ON switch for tryptophan
[3] = designed as: OFF switch for tryptophan, no ligand
[4] = ligand present: tryptophan, designed as: OFF switch for tryptophan

| Sequence | apparent Kd [1] | apparent Kd [2] | apparent Kd [3] | apparent Kd [4] |
| --- | --- | --- | --- | --- |
| AUACAUGAGGAUCACCCAUGUGAUGGCCGGCGAGGACCGGUACGGCCGCCACUCGUGAUCCGUCCUGAAAGCAAAGCUCCCAGCA | 55.2 nM | 122 nM | – | – |
| AUUCAUGGAAACAUGACAUACAUAACCGGUCGAGGACCGGUACGGCCGCCACUCGUUUGGAGGCACAUGAGGAUCACCCAUGUUA | 23.7 nM | 24.5 nM | – | – |
| CCAUAAGUACCGGUCCUCAGAUCCUCAUGACGAGGACCGGUACGGCCGCCACUCGAAACAUGAGGAUCACCCAUGUAAUAAUAUU | – | – | 27.9 nM | 21 nM |
| CCAUCUUCAUCGGCCGCCACUGAACCAAGGAGACAUGAGGAUCACCCAUGUAUGGGAAACCAUCAUAGGACCGGGAUGAAGGUGG | 36.1 nM | 30.9 nM | – | – |
| CGAGUAAGUUCAAUCGAAUAACGGUUUUCGCGAGGACCGGUACGGCCGCCACUCGUGUGAUAUCACACAUGAGGAUCACCCAUGU | 77.6 nM | 47.4 nM | – | – |
| CGUAUUGGAAACAGUACGAGUGAUCCGGUCCGAGGACCGGUACGGCCGCCACUCGAAAUAAAUAAACAUGAGGAUCACCCAUGUA | – | – | 18.6 nM | 28.4 nM |
| CUACAUUUGUAGAAACCGGUCAACAAUAAUCGAGGACCGGUACGGCCGCCACUCGAUGUAAAAUAAACAUGAGGAUCACCCAUGU | 18.1 nM | 19.3 nM | – | – |
| GACGCAUGAGUUGUAAAAGCUCAUGGGUCGCGAGGACCGGUACGGCCGCCACUCGGCUGUACAUGAGGAUCACCCAUGUCAGGGU | 275 nM | 580 nM | – | – |
| GAGCGCGUGGACUGGCGUGCUCCGCUCCGUCGAGGACCGGUACGGCCGCCACUCGACAUGAGGAUCACCCAUGUGUGCGCUCGCG | – | – | 51.5 nM | 96.3 nM |
| GAGUAGAGGACGGCCGCCACUAAACAUGAGGAUCACCCAUGUCGUGAUCCGUUACCUAGAGUAGAUAGGACCGGGUCAUAUAGUC | – | – | 26.4 nM | 21.3 nM |
| GCAUCCUAGUCGGCCGCCACUGACAUGAGGAUCACCCAUGUACAUGAGGAUCACCCAUGUUGUAACAGGACCGGGACUAGGAUGC | 99.7 nM | 49.5 nM | – | – |
| GCAUCCUAGUCGGCCGCCACUGCAACAUGAGGAUCACCCAUGUCAGGCCUCAUGUGUCCUGGUAGCAGGACCGGGACUAGGAUGC | 36.8 nM | 29.2 nM | – | – |
| GCAUCCUAGUCGGCCGCCACUGCAACAUGAGGAUCACCCAUGUCUGCAUCUUCAUGAUGCAGUAGCAGGACCGGGACUAGGAUGC | 185 nM | 20.2 nM | – | – |
| GCUAGGUCAUCGGCCGCCACUAACGAUGGCUCCAACAUGAGGAUCACCCAUGUGCCACAUGCGCAUAGGACCGGGAUGACCUAGC | 13 nM | 10.5 nM | – | – |
| GGCACAUAGUCGGCCGCCACUACUAACACCUCAGACAACAUGAGGAUCACCCAUGUUCCAGAGUGUAGGACCGGGACUAUGUGCC | 11.6 nM | 10.5 nM | – | – |
| GGCACAUAGUCGGCCGCCACUAGGGUGUAGUGGAAUAACAUGAGGAUCACCCAUGUAUUUGGGACUAGGACCGGGACUAUGUGCC | – | – | 25.2 nM | 20 nM |
| GGCCCGGACUUGGAAUGGGUGUUUCCCUCACGAGGACCGGUACGGCCGCCACUCGAAGACAUGAGGAUCACCCAUGUAGUCGACA | – | – | 44.9 nM | 12.5 nM |
| GGGACUAGAUCGGCCGCCACUGAUGGGACAUGAGGAUCACCCAUGUACGAAGUGAUCCAAUAAAUCAGGACCGGGAUCACUUGUA | – | – | 125 nM | 225 nM |
| GGGUCAGGCGCGGCCGCCACUGCGGUGAUGUGACAUGAGGAUCACCCAUGUUGUCAUGUGGCACAUAGGACCGGGCGCCUGGCCC | – | – | 29.2 nM | 31.6 nM |
| GGUUACUCUACGGCCGCCACUGAUUAUUUAUAGUCCUGUACAUAAACAUGAGGAUCACCCAUGUACAGGACCGGGUAGUGUAACC | 34.9 nM | 35.6 nM | – | – |

| Sequence | apparent Kd [1] | apparent Kd [2] | apparent Kd [3] | apparent Kd [4] |
| --- | --- | --- | --- | --- |
| GGUUACUCUACGGCCGCCACUGUAAAGUAAAUAUUAAUGUACAUGACAUGAGGAUCACCCAUGUACAGGACCGGGUAGUGUAACC | 42.8 nM | 18.5 nM | – | – |
| GUCGGUACGUCGGCAAAGCCGAUGUGCCAGCGAGGACCGGUACGGCCGCCACUCGUACAUGAGGAUCACCCAUGUCCGGUCCGGC | 69.2 nM | 70.7 nM | – | – |
| GUUGGAUACUCGGCCGCCACUGAGAGAGUCAUGUGAACAUGAGGAUCACCCAUGUAAUAUAUAUACAGGACCGGGAGUGUUGUAA | – | – | 21.6 nM | 16.8 nM |
| UAAACUACACAUGAGGAUCACCCAUGUGGCCGAGGACCGGUACGGCCGCCACUCGUGUGUUAAUAAAAGAACUGCAAGGUUCUGU | 350 nM | 84 nM | – | – |
| UAACAUGAGGAUCACCCAUGUAUACUAAGUCGAGGACCGGUACGGCCGCCACUCGAAAUUGAAGAAUUGGCGGUAAAUGUAAGUA | – | – | 12.2 nM | 12.5 nM |
| UAACAUGAGGAUCACCCAUGUUUGAAGGAACGAGGACCGGUACGGCCGCCACUCGACGAGUGGAUGAGAAGUGGGAUAGUGUGCU | 13.2 nM | 13.8 nM | – | – |
| UAAUCCGGUCCUCGAUAAUCCUCAUGUAAACGAGGACCGGUACGGCCGCCACUCGAUAACAUGAGGAUCACCCAUGUAAUAAUAA | – | – | 89.5 nM | 46.5 nM |
| UAAUGCAGGUCGGCCGCCACUACAAACAUGAGGAUCACCCAUGUAGUUACUGGGUGAAGUGGCAGUAGGACCGGGACCUGCAUAA | 289 nM | 342 nM | – | – |
| UACAUGAGGAUCACCCAUGUCCCAUGUGAACGAGGACCGGUACGGCCGCCACUCGACCGAGGCGGCACAUGAGGAUCACCCGCAU | 736 nM | 1580 nM | – | – |
| UACUUGCUGACGGCCGCCACUAGAACAUGAGGAUCACCCAUGUACCUGGUCCUUCAUGGGUGGACUAGGACCGGGUCAGCAAGAU | – | – | 339 nM | 549 nM |
| UAGUCCGCGACGGCCGCCACUCGCUGAUGCACAUGUGUCCGGGACAUGAGGAUCACCCAUGUUUCGAGGACCGGGUCGAUCCUAA | 78.2 nM | 57 nM | – | – |
| UAUGAGCGCACGGCCGCCACUGUCUUCAUCUGUUUGUCUACAUGAGGAUCACCCAUGUUGGUUUACAGGACCGGGUGCAACUAUG | 27.8 nM | 22.4 nM | – | – |
| UAUUAUCAGUCGGCCGCCACUGACACAUGAGGAUCACCCAUGUAAUUUGGGUUAUAUAUAAAUUACAGGACCGGGACAAAGGCUA | – | – | 358 nM | 295 nM |
| UCGGGCAUAGCGGCCGCCACUGUUUGGCGUGCGGAUGACGGAACAUGAGGAUCACCCAUGUUGUUUAGGACCGGGCUUGCGUCGU | – | – | 13.2 nM | 15.2 nM |
| UGCAUUAUACAUGGAUCACCCAUGUAGACACGAGGACCGGUACGGCCGCCACUCGGAAGAGGAAACAUGAGGAUCACCCAUGUGA | 78.5 nM | 78.2 nM | – | – |
| UGGGUCGGAUGAGUAAAUUGUCGGACUCAUCGAGGACCGGUACGGCCGCCACUCGGUUGUACAUGAGGAUCACCCAUGUCAGGGU | 364 nM | 223 nM | – | – |
| UUAUAUACUACGGCCGCCACUGAACAUGAGGAUCACCCAUGUAAUGUUCAGACGUCUUUAGACGACAGGACCGGGUAGAAUUAAA | 119 nM | 109 nM | – | – |
| UUAUAUACUACGGCCGCCACUGAACAUGAGGAUCACCCAUGUAAUGUUCAGAUUUUUUUUUUUUACAGGACCGGGUAGAAUUAAA | 159 nM | 133 nM | – | – |
| UUCACAUGGUAUGAAUAUACAUACAAGAAACGAGGACCGGUACGGCCGCCACUCGUGCCGGAAACAUGAGGAUCACCCAUGUGUU | – | – | 37 nM | 45.4 nM |
